Source: ChEMBL document CHEMBL3102711 (Eur J Med Chem, 2014)
pEC50: −log10 of the molar value. Calls of active or inactive are those of the source. No cut-off for these calls is given here.

Columns and labels:
[1] = Antiproliferative activity against human MUTU-I cells after 24 hrs by Alamar blue assay; type: functional, cell-based
[2] = (§1) Antiproliferative activity against human DG75 cells after 72 hrs by Alamar blue assay; type: functional, cell-based; details: DG-75, 72 h
PBMC = test: Antiproliferative activity against human PBMC at 10 uM after 24 hrs by Alamar blue assay; type: cell-based
Summary of the method: (§2)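 Cells were treated with a single 10 µM dose for 24 h. PBMCs came from healthy-donor blood by Ficoll density separation and were kept in IMDM with 10% FBS. Viability was read by Alamar Blue fluorescence (590 nm, ex 544 nm) against untreated cells. Three independent experiments were run, with a Student's t-test against vehicle.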

MUTU-I [3] = test: (§3) Antiproliferative activity against human MUTU-I cells at 10 uM after 24 hrs by Alamar blue assay; type: functional; summary of the method: as §2
[4] = (§4) Induction of apoptosis in human MUTU-I cells assessed as accumulation at pre-G1 phase at 10 uM after 24 hrs using propidium iodide staining by FACS analysis; type: functional
Summary of the method: (§5)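 Cells (7.5×10^5 per 5 mL) were treated, then washed in cold PBS and fixed overnight at 4 °C in 70% ethanol. They were stained with RNase A and propidium iodide for 30 min at 37 °C in the dark. Flow cytometry counted 10,000 gated cells, and the pre-G1 fraction was scored.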

DG-75 [5] = test: Antiproliferative activity against human DG75 cells at 10 uM after 24 hrs by Alamar blue assay
[6] = as §3; type: functional; summary of the method: as §2
[7] = Antiproliferative activity against human DG75 cells at 10 uM after 72 hrs by Alamar blue assay; type: functional, DG-75
DG-75 [8] = test: as §1; type: functional, cell-based
HL-60 [9] = test: Induction of apoptosis in human HL60 cells; type: functional, cell-based
MUTU-I [10] = test: Induction of apoptosis in human MUTU-I cells assessed as activation of caspase 3 and 7 at 10 uM after 8 hrs by Apotox-Glo Triplex assay; type: functional, cell-based
Summary of the method: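 Cells were seeded at 10,000/well and treated at 10 µM for 8 h. Caspase-Glo reagent (Apotox-Glo Triplex) was added, followed by brief orbital shaking and 30 min at room temperature, then a luminescence read. Vinblastine 100 nM was the positive control, with a Student's t-test against vehicle.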

HL-60 [11] = test: Induction of apoptosis in human HL60 cells expressing p-glycoprotein; type: functional, cell-based
HL-60 [12] = test: Induction of apoptosis in human HL60 cells expressing BCRP; type: functional, cell-based
MUTU-I [13] = test: as §4; type: functional; summary of the method: as §5

Row | SMILES | pEC50 [1] | pEC50 [2] | other results
1 | COC(=O)C(CC(C)C)NC(=O)C1CC2c3ccccc3C1c1ccccc12 (stereo unspecified) | < 4.00 | – | –
2 | N#C/C=C/c1c2ccccc2cc2ccccc12 | 4.67 | < 4.00 | –
3 | CCOC(=O)/C=C/c1c2ccccc2cc2ccccc12 | 4.57 | < 4.00 | –
4 | Cc1ccc(N2CCN(C(=O)/C=C/c3c4ccccc4cc4ccccc34)CC2)cc1 | 4.41 | < 4.00 | –
5 | CC(C)CC(NC(=O)C1CC2c3ccccc3C1c1ccccc12)C(=O)O (stereo unspecified) | < 4.00 | – | –
6 | CCN(CC)CC1C2c3ccccc3C(c3ccccc32)C1CN(CC)CC (stereo unspecified) | 4.19 | 4.29 | –
7 | c1ccc2c(c1)C1CC(CN3CCCCC3)C2c2ccccc21 (stereo unspecified) | 4.18 | 4.16 | –
8 | CC(=O)/C=C/c1c2ccccc2cc2ccccc12 | 4.66 | 5.12 | –
9 | CCOC(=O)CCC12c3ccccc3C(CC1C#N)c1ccccc12 (stereo unspecified) | 4.53 | < 4.00 | –
10 | CC[C@]1(O)C[C@@H]2CN(CCc3c([nH]c4ccccc34)[C@@](C(=O)OC)(c3cc4c(cc3OC)N(C)[C@H]3[C@@](O)(C(=O)OC)[C@H](OC(C)=O)[C@]5(CC)C=CCN6CC[C@]43[C@@H]65)C2)C1 [VINBLASTINE] | – | – | Activity (PBMC): Non-toxic; Activity (MUTU-I [3]): Active; Activity [4]: 52.89%; Activity (DG-75 [5]): Active
11 | N#CC1CC2c3ccccc3C1(CO)c1ccccc12 (stereo unspecified) | < 4.00 | < 4.00 | –
12 | CNCC12c3ccccc3C(CC1C#N)c1ccccc12 (stereo unspecified) | < 4.00 | < 4.00 | –
13 | Clc1ccc(COC(Cn2ccnc2)c2ccc(Cl)cc2Cl)c(Cl)c1 (stereo unspecified) [MICONAZOLE] | – | – | Activity [6]: >90%; Activity [7]: >90%
14 | COC(=O)C1=C(C(=O)OC)C2c3ccccc3C1c1ccccc12 | < 4.00 | – | Activity (DG-75 [8]): inactive
15 | N#CC1CC2c3ccccc3C1(/C=N/O)c1ccccc12 (stereo unspecified) | 4.69 | < 4.00 | –
16 | CCOC(=O)N1CCN(C(=O)/C=C/c2c3ccccc3cc3ccccc23)CC1 | 5.27 | 4.94 | Activity (HL-60 [9]): Active; Activity (PBMC): Non-toxic; Activity (MUTU-I [10]): Active; Activity (MUTU-I [3]): Active; Activity [4]: 54.7%; Activity (DG-75 [5]): Active; Activity (HL-60 [11]): Active; Activity (HL-60 [12]): Active
17 | CCOC(=O)C1=CC2c3ccccc3C1c1ccccc12 | < 4.00 | – | Activity (DG-75 [8]): inactive
18 | CN1CCN(C(=O)C2CC3c4ccccc4C2c2ccccc23)CC1 (stereo unspecified) | < 4.00 | – | –
19 | CNC(=O)/C=C/c1c2ccccc2cc2ccccc12 | 4.20 | < 4.00 | –
20 | O=C(/C=C/c1c2ccccc2cc2ccccc12)N1CCCC1 | 4.73 | 4.49 | –
21 | CCOC(=O)C1CC2c3ccccc3C1c1ccccc12 (stereo unspecified) | 4.26 | < 4.00 | –
22 | CN1CCN(C(=O)/C=C/c2c3ccccc3cc3ccccc23)CC1 | 5.12 | 4.21 | Activity (HL-60 [9]): inactive; Activity (PBMC): Non-toxic; Activity (MUTU-I [10]): inactive; Activity (MUTU-I [13]): inactive; Activity (HL-60 [11]): inactive; Activity (HL-60 [12]): inactive
23 | CCOC(=O)C1C2c3ccccc3C(c3ccccc32)C1C(=O)OCC (stereo unspecified) | 4.05 | < 4.00 | –
24 | CCN(CC)C(=O)O/N=C/C12c3ccccc3C(CC1C#N)c1ccccc12 (stereo unspecified) | 4.55 | 5.51 | Activity (HL-60 [9]): inactive; Activity (PBMC): Non-toxic; Activity (MUTU-I [10]): inactive; Activity (MUTU-I [13]): inactive; Activity (HL-60 [11]): inactive; Activity (HL-60 [12]): inactive
25 | COC(=O)C(Cc1ccc(O)cc1)NC(=O)C1CC2c3ccccc3C1c1ccccc12 (stereo unspecified) | 4.20 | 4.26 | –
26 | O=C(O)C(Cc1ccc(O)cc1)NC(=O)C1CC2c3ccccc3C1c1ccccc12 (stereo unspecified) | < 4.00 | – | –
27 | Clc1ccc(N2CCN(CC3CC4c5ccccc5C3c3ccccc34)CC2)cc1 (stereo unspecified) | < 4.00 | < 4.00 | –

Row | SMILES | pEC50 [1] | pEC50 [2] | other results
28 | CN(CC1CC2c3ccccc3C1c1ccccc12)C1CCCCC1 (stereo unspecified) | 4.64 | 4.45 | Activity (HL-60 [9]): inactive; Activity (HL-60 [11]): inactive; Activity (HL-60 [12]): inactive
29 | O=C(O)C1C2c3ccccc3C(c3ccccc32)C1C(=O)O (stereo unspecified) | < 4.00 | – | –
30 | O=[N+]([O-])c1ccc(/C=C/c2c3ccccc3cc3ccccc23)cc1 | 5.06 | < 4.00 | –
31 | CNC(=O)/C=C/C12c3ccccc3C(CC1C#N)c1ccccc12 (stereo unspecified) | < 4.00 | < 4.00 | –
32 | O=C(O)C1CC2c3ccccc3C1c1ccccc12 (stereo unspecified) | < 4.00 | – | –
33 | CN(C(=O)C1CC2c3ccccc3C1(C=O)c1ccccc12)C1CCCCC1 (stereo unspecified) | 4.39 | < 4.00 | Activity (HL-60 [9]): Active; Activity (HL-60 [11]): Active; Activity (HL-60 [12]): Active
34 | N#CC1CC2c3ccccc3C1(/C=N/OC(=O)c1ccccc1)c1ccccc12 (stereo unspecified) | 4.09 | 4.02 | –
35 | C1=C(CN2CCCCC2)C2c3ccccc3C1c1ccccc12 | 4.50 | 4.99 | –
36 | CN(C)C(=O)C1C2c3ccccc3C(c3ccccc32)C1C(=O)N(C)C (stereo unspecified) | < 4.00 | – | –
37 | CN(CC1=CC2c3ccccc3C1c1ccccc12)C1CCCCC1 | 4.13 | < 4.00 | –
38 | CCOC(=O)/C=C/C12c3ccccc3C(CC1C#N)c1ccccc12 (stereo unspecified) | 4.34 | < 4.00 | –
39 | O=[N+]([O-])/C=C/c1c2ccccc2cc2ccccc12 | 5.52 | 5.82 | Activity (HL-60 [9]): Active; Activity (PBMC): Toxic; Activity (MUTU-I [10]): Active; Activity [4]: 31.43%; Activity (HL-60 [11]): Active; Activity (HL-60 [12]): Active
40 | c1ccc2c(c1)C1CC(CN3CCOCC3)C2c2ccccc21 (stereo unspecified) | 4.63 | 5.06 | –
41 | CCN(CC)C(=O)C1C2c3ccccc3C(c3ccccc32)C1C(=O)N(CC)CC (stereo unspecified) | < 4.00 | – | –
42 | c1ccc(NCC2CC3c4ccccc4C2c2ccccc23)cc1 (stereo unspecified) | < 4.00 | < 4.00 | –
43 | CN(C)CC1CC2c3ccccc3C1c1ccccc12 (stereo unspecified) | < 4.00 | < 4.00 | –
44 | N#CC1CC2c3ccccc3C1(COC(=O)c1ccccc1)c1ccccc12 (stereo unspecified) | 4.61 | < 4.00 | –
45 | N#C/C=C/C12c3ccccc3C(CC1C#N)c1ccccc12 (stereo unspecified) | < 4.00 | < 4.00 | –
46 | CNC(=O)CCC12c3ccccc3C(CC1C#N)c1ccccc12 (stereo unspecified) | < 4.00 | < 4.00 | –
47 | CC(=O)OCC12c3ccccc3C(CC1C#N)c1ccccc12 (stereo unspecified) | 4.89 | < 4.00 | –
48 | CN(C)C(=O)/C=C/c1c2ccccc2cc2ccccc12 | 4.60 | < 4.00 | –
49 | O=C(/C=C/c1c2ccccc2cc2ccccc12)N1CCCCC1 | 5.72 | < 4.00 | Activity (MUTU-I [10]): Active; Activity [4]: 15.44%
50 | N#CC1CC2c3ccccc3C1(C=O)c1ccccc12 (stereo unspecified) | 4.50 | < 4.00 | –
51 | CCN(CC)C(=O)/C=C/c1c2ccccc2cc2ccccc12 | 4.67 | 5.03 | –
52 | CC(=O)O/N=C/C12c3ccccc3C(CC1C#N)c1ccccc12 (stereo unspecified) | 4.46 | < 4.00 | –
53 | CNC(C)/C=C/c1c2ccccc2cc2ccccc12 (stereo unspecified) | 4.20 | < 4.00 | –
54 | CCNCC1CC2c3ccccc3C1c1ccccc12 (stereo unspecified) | < 4.00 | < 4.00 | –
